Entries after “also recorded” stand apart in the source; their conditions may differ. Marks after values point to notes of the source that are not given here.
What was measured:
[1] = Phase I plasma pharmacokinetics, 24-hour continuous IV infusion; format: in vivo, human
Outline: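 Test compound given to patients as a 24 h continuous IV infusion in 21-day cycles. Plasma sampled predose, at 1, 3, 6, 12, 16 and 24 h, then at 24.5–96 h from infusion start. Extraction used pH 10.7 carbonate buffer with MTBE:hexane, then HPLC-MS/MS in positive ion mode; standard curve 1–200 ng/mL. t1/2 from an unweighted single-exponential fit to the log-linear terminal phase. AUC(0-∞) by linear up/log down with extrapolation. Clearance calculated as dose/AUC.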

[2] = Phase I urinary recovery of unchanged drug; format: in vivo, human; details: on average, at the highest dose levels
Outline: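 Urine collected during the 24 h infusion at 0–4, 4–8, 8–12 and 12–24 h, then at 24–28, 28–32, 32–36 and 36–48 h from infusion start. Unchanged test compound concentration and urine volume per interval gave total urinary recovery as percentage of dose. Calculated for subjects at the highest dose levels.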

[3] = Phase I safety, dose-limiting toxicity and maximum tolerated dose; format: in vivo, human
solid tumors = test: Phase I tumor response; format: in vivo, human
Outline: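 Patients with measurable taxane-resistant solid tumors received a 24 h continuous IV infusion every 21 days, with serial radiologic assessments. At baseline, longest diameters were summed for up to five lesions per organ and ten in total. Lesions had to measure ≥20 mm by conventional techniques or ≥10 mm by spiral CT. Response and progression were graded by RECIST v1.0.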

Ca125 antigen = test: Phase I serum Ca125 antigen; format: in vivo, human; details: ovarian cancer patient with prolonged stable disease
KSP = details: read-out: IC50 (KSP); background statement, ref not given; cited from earlier work
[4] = system: human ovarian carcinoma cells; details: treated human ovarian carcinoma cells; cited from earlier work
A2780 (ovarian cancer) = details: cited from earlier work
HCT116 (colon cancer) = details: cited from earlier work
KB-3-1 (cervical cancer) = details: cited from earlier work
xenograft tumors = details: mice, multi-dose regimen; background statement, ref not given; cited from earlier work
other kinesins = details: background statement, ref not given; cited from earlier work
[5] = 12 mg/m^2/24 h, treatment-related, all cycles (n=47)
[6] = 17 mg/m^2/24 h, treatment-related, all cycles (n=47)
[7] = 24 mg/m^2/24 h, treatment-related, all cycles (n=47)
[8] = 48 mg/m^2/24 h, treatment-related, all cycles (n=47)

Question: For `CN1CC[C@H](N(C)C(=O)N2CC(c3cc(F)ccc3F)=C[C@@]2(CO)c2ccccc2)[C@H](F)C1` [MK-0731, (2S)-4-(2,5-difluorophenyl)-n-[(3R,4S)-3-fluoro-1-methylpiperidin-4-yl]-2-(hydroxymethyl)-N-methyl-2-phenyl-2,5-dihydro-1H-pyrrole-1-carboxamide], which “dose dependence of end of infusion concentrations and AUC” value ([1]; 6 to 48 mg/m^2/24 h) is on record?
Answer: increase approximately dose proportionally; also recorded: increased approximately proportionately to the dose administered

Question: What about the “AUC (±SD)” value ([1]; at the MTD (17 mg/m^2/24 h)) of the same compound?
Answer: 10.5 (±7.3) μM × hour

Question: What about the “clearance (±SD)” value ([1]; at the MTD (17 mg/m^2/24 h)) of the same compound?
Answer: 153 mL/min

Question: And the “dose recovered in urine as unchanged drug” value [2]?
Answer: less than 4%

Question: What about the “toxicities, part 1” value ([3]; 12 mg/m^2) of the same compound?
Answer: no further toxicities were observed

Question: And the “Leukopenia, Grade 2, %” value [3, 5]?
Answer: 2.1%

Question: What about the “Neutropenia, Grade 2, %” value [3, 5] of the same compound?
Answer: 2.1%

Question: And the “Vomiting, Grade 2, %” value [3, 5]?
Answer: 2.1%

Question: And the “DLT, part 1” value ([3]; 17 mg/m^2, six patients)?
Answer: none experienced DLT

Question: And the “DLTs, part 2” value ([3]; 17 mg/m^2/24 h, 22 patients)?
Answer: no DLTs

Question: What about the “Hypophosphatemia, Grade 2, %” value [3, 6] of the same compound?
Answer: 2.1%

Question: What about the “Leukopenia, Grade 3, %” value [3, 6] of the same compound?
Answer: 2.1%

Question: What about the “Thrombocytopenia, Grade 2, %” value [3, 6] of the same compound?
Answer: 2.1%

Question: And the “Leukopenia, Grade 2, %” value [3, 7]?
Answer: 2.1%

Question: And the “Neutropenia, Grade 2, %” value [3, 7]?
Answer: 2.1%

Question: What about the “Neutropenia, Grade 3, %” value [3, 7] of the same compound?
Answer: 2.1%

Question: And the “Hyperglycemia, Grade 3, %” value [3, 8]?
Answer: 2.1%

Question: What about the “Hypocalcemia, Grade 2, %” value [3, 8] of the same compound?
Answer: 2.1%

Question: And the “Hypophosphatemia, Grade 2, %” value [3, 8]?
Answer: 2.1%

Question: What about the “Leukopenia, Grade 2, %” value [3, 8] of the same compound?
Answer: 2.1%

Question: What about the “Leukopenia, Grade 3, %” value [3, 8] of the same compound?
Answer: 2.1%

Question: What about the “Mucosal Inflammation, Grade 2, %” value [3, 8] of the same compound?
Answer: 2.1%

Question: And the “Nausea, Grade 3, %” value [3, 8]?
Answer: 2.1%

Question: And the “Thrombocytopenia, Grade 2, %” value [3, 8]?
Answer: 2.1%

Question: And the “Vomiting, Grade 3, %” value [3, 8]?
Answer: 2.1%

Question: What about the maximum tolerated dose ([3]; 24-hour IV infusion, 21-day cycles) of the same compound?
Answer: 17 mg/m^2

Question: And the neuropathy ([3]; all doses)?
Answer: without the development of neuropathy

Question: And the “Number of cycles, patient with stable disease” value (solid tumors; 17 mg/m^2/24 h, non-small cell lung cancer)?
Answer: 12 ^a cycles

Question: And the “Number of cycles, patient with stable disease” value (solid tumors; 17 mg/m^2/24 h, ovarian cancer)?
Answer: 11 ^a cycles

Question: What about the “patients with prolonged stable disease” value (solid tumors; 17 mg/m^2/24 h, part 2) of the same compound?
Answer: four

Question: And the “objective tumor response (RECIST)” value (solid tumors; all patients)?
Answer: no objective tumor responses; also recorded: no partial or complete responses

Question: And the “levels of the Ca125 antigen” value (Ca125 antigen)?
Answer: No decreases

Question: And the IC50 (KSP)?
Answer: 2.2 nM

Question: What about the spindle pole separation [4] of the same compound?
Answer: inhibits spindle pole separation

Question: What about the proliferation (A2780 (ovarian cancer)) of the same compound?
Answer: inhibits proliferation

Question: What about the proliferation (HCT116 (colon cancer)) of the same compound?
Answer: inhibits proliferation

Question: And the proliferation (KB-3-1 (cervical cancer))?
Answer: inhibits proliferation

Question: What about the “growth of xenograft tumors” value (xenograft tumors) of the same compound?
Answer: inhibited to a similar degree

Question: What about the “selectivity for KSP compared with other kinesins” value (other kinesins) of the same compound?
Answer: > 20,000 fold

Question: With `CC(=O)O[C@H]1C(=O)[C@@]2(C)[C@H]([C@H](OC(=O)c3ccccc3)[C@]3(O)C[C@H](OC(=O)[C@H](O)[C@@H](NC(=O)c4ccccc4)c4ccccc4)C(C)=C1C3(C)C)[C@]1(OC(C)=O)CO[C@@H]1C[C@@H]2O` [paclitaxel, reference compound] as the compound, how does the “growth of xenograft tumors” value (xenograft tumors) read?
Answer: inhibited to a similar degree

— PMC3394096 (Investigational New Drugs, 2011)
